Published values from different studies.
Protocols differ between the studies behind these lines.
Fibroblast growth factor 14: Fibroblast growth factor 14 (Homo sapiens, UniProt Q92915)
PLEKHA3: PLEKHA3 (Homo sapiens, UniProt Q9HB20)
ADRA2C: Alpha-2C adrenergic receptor (ADRA2C, Homo sapiens, UniProt P18825)

The Kd of `CC(=O)Nc1ccc(S(=O)(=O)N2CCN(CC(O)COc3ccc4ccccc4c3)CC2)cc1` (stereo not drawn) is reported as 8.53 µM (Fibroblast growth factor 14; binding; SPR).
For `CC(C)=CC[C@@H](O)C1=CC(=O)c2c(O)ccc(O)c2C1=O`, the Kd was 0.91 µM (Interleukin-6 (IL6, Homo sapiens, UniProt P05231); binding; BLI).
With `CCOc1ccc(-c2cc(C(=O)O)c(-c3ccc(Cl)cc3)o2)cc1` the Ki was 0.55 µM (PLEKHA3; ligand displacement; FP).
The Ki of `Cc1cc(Oc2ncccc2CN2CCN(c3ccc(Br)cc3)CC2)ccc1-c1c(C)c(=O)[nH]c(=O)n1C` is reported as 0.0761 µM (ADRA2C; ligand displacement; radioligand).
With `CCOc1ccc(C(=O)CC(SCc2ccc(Cl)cc2)C(=O)O)cc1OCC` (stereo not drawn) the Ki was 6.81 µM (PLEKHA3; ligand displacement; FP).
With `CC(=O)Nc1ccc(Oc2ccc3c(c2)C(=O)N(c2cc(C)ccc2C)C3=O)cc1` the Kd was 13.6 µM (Fibroblast growth factor 14; binding; SPR).
`Cc1cc(Oc2ncccc2CN2CCN(c3ccccc3)CC2)ccc1-c1c(C)c(=O)[nH]c(=O)n1C` has a Ki of 0.0115 µM (ADRA2C; ligand displacement; radioligand).
The Kd of `COc1nc(-c2cccc(-c3ccccc3)c2C)ccc1CNCCNC(=O)CCCCCCCCCCC(=O)N1CCN(CCNC(=O)c2cc3c(=O)n4cccc(C)c4nc3n(CCc3cccs3)c2=N)CC1` is reported as 0.625 µM (Programmed cell death 1 ligand 1 (Cd274, Mus musculus, UniProt Q9EP73); binding; BLI).
`CCOc1ccc(C(=O)CC(SCc2ccc(Br)cc2)C(=O)O)cc1` (stereo not drawn) has a Ki of 18.6 µM (PLEKHA3; ligand displacement; FP).
`CCOC(=O)c1cccc(NC(=O)Cn2cc(CO)c3ccccc32)c1` has a Kd of 0.293 µM (Fibroblast growth factor 14; binding; SPR).
`Cc1cc(Oc2ncccc2CN2CCN(Cc3ccc(F)cc3)CC2)ccc1-c1c(C)c(=O)[nH]c(=O)n1C` gave a Ki of 0.206 µM (ADRA2C; ligand displacement; radioligand).
`CCOc1ccc(C(=O)CC(SCc2ccc(Cl)cc2)C(=O)OC)cc1` (stereo not drawn) has a Ki of 17.3 µM (PLEKHA3; ligand displacement; FP).
For `Cn1cc(-c2ccnc3ccccc23)c(-c2ccccn2)n1`, the IC50 was 9.4 µM (Mitogen-activated protein kinase 14 (MAPK14, Homo sapiens, UniProt Q16539); enzyme activity; inhibitor; ADP detection).
For `CCOc1ccc(C(=O)CC(SCc2cccc(Br)c2)C(=O)O)cc1` (stereo not drawn), the Ki was 6.03 µM (PLEKHA3; ligand displacement; FP).
`Cc1cc(Oc2ncccc2CN2CCN(C(c3ccccc3)c3ccccc3)CC2)ccc1-c1c(C)c(=O)[nH]c(=O)n1C` gave a Ki of 0.137 µM (ADRA2C; ligand displacement; radioligand).
